Assay results from ChEMBL document CHEMBL5321243, “The Cytotoxic Cardiac Glycoside (-)-Cryptanoside A from the Stems of Cryptolepis dubia and Its Molecular Targets” (J Nat Prod, 2023).
pIC50: −log10 of the molar value. Active and inactive are the calls of the source. No cut-off for these calls is given here.

Assays:
MDA-MB-231 [1] = test: Upregulation of p-Akt expression in human MDA-MB-231 cells at 0.5 uM incubated for 5 hrs by Western blot analysis; assay type: functional, cell-based
Procedure, shortened: (§1)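 MDA-MB-231 cells in DMEM with 10% FBS and antibiotics, seeded overnight, then exposed to 0.5 µM or 0.48 µM (from DMSO) for 5 h at 37 °C. Cells washed in cold PBS, lysed in RIPA with EDTA and protease inhibitors; equal protein immunoblotted for p-Akt or NF-κB p50, normalized to β-actin; n = 3, t test versus control.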

HT-29 = test: Cytotoxicity against human HT-29 cells incubated for 72 hrs by Cell titer blue assay; assay type: functional, cell-based; conditions: HT-29, 72 h
Procedure, shortened: (§2)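 Cells grown in RPMI 1640 with 10% FBS, penicillin and streptomycin at 37 °C, 5% CO₂; 5,000 log-phase cells per well seeded, left overnight, then exposed 72 h to serial dilutions from DMSO (DMSO vehicle; paclitaxel positive control). Viability read by CellTiter-Blue absorbance; IC50 relative to vehicle by nonlinear regression; triplicate, three independent experiments.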

MDA-MB-231 [2] = test: Cytotoxicity against human MDA-MB-231 cells incubated for 72 hrs by Cell titer blue assay; assay type: functional, cell-based; conditions: MDA-MB-231, 72 h; procedure, shortened: as §2
OVCAR-3 = test: Cytotoxicity against human OVCAR-3 cells incubated for 72 hrs by Cell titer blue assay; assay type: functional, cell-based; conditions: OVCAR-3, 72 h; procedure, shortened: as §2
OVCAR-5 = test: Cytotoxicity against human OVCAR-5 cells incubated for 72 hrs by Cell titer blue assay; assay type: functional, cell-based; conditions: OVCAR-5, 72 h; procedure, shortened: as §2
MDA-MB-435 = test: Cytotoxicity against human MDA-MB-435 cells incubated for 72 hrs by Cell titer blue assay; assay type: functional, cell-based; conditions: MDA-MB-435, 72 h; procedure, shortened: as §2
[3] = Cytotoxicity against human FT194 cells incubated for 72 hrs by Cell titer blue assay; assay type: functional, cell-based; conditions: FT194, 72 h; procedure, shortened: as §2
MDA-MB-231 [4] = test: Downregulation of NF-kappaB p50 expression in human MDA-MB-231 cells at 0.5 uM incubated for 5 hrs by Western blot analysis; assay type: functional, cell-based; procedure, shortened: as §1
MDA-MB-231 [5] = test: Upregulation of Akt expression in human MDA-MB-231 cells at 1 to 10 uM incubated for 72 hrs by Western blot analysis; assay type: functional, cell-based; conditions: dose 1-10 µM
Procedure, shortened: (§3)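 MDA-MB-231 cells in DMEM with 10% FBS, penicillin and streptomycin; 5,000 cells per well seeded, left overnight, then exposed to 1.0, 5.0 or 10.0 µM (from DMSO) for 72 h at 37 °C. Surviving cells lysed in RIPA with 1 mM EDTA and protease inhibitors; equal protein (BCA) immunoblotted, signals normalized to β-actin; three independent experiments, t test versus control.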

MDA-MB-231 [6] = test: Upregulation of NF kappaB p65 expression in human MDA-MB-231 cells at 1 to 10 uM incubated for 72 hrs by Western blot analysis; assay type: functional, cell-based; conditions: dose 1-10 µM; procedure, shortened: as §3
MDA-MB-231 [7] = test: Downregulation of NF kappaB p52 expression in human MDA-MB-231 cells at 5 to 10 uM incubated for 72 hrs by Western blot analysis; assay type: functional, cell-based; conditions: dose 5-10 µM; procedure, shortened: as §3
MDA-MB-231 [8] = test: Effect on NF-kappaB p52 expression in human MDA-MB-231 cells at 1 to 10 uM incubated for 72 hrs by Western blot analysis; assay type: functional, cell-based; conditions: dose 1-10 µM; procedure, shortened: as §3
MDA-MB-231 [9] = test: Effect on PI3K expression in human MDA-MB-231 cells at 1 to 10 uM incubated for 72 hrs by Western blot analysis; assay type: functional, cell-based; conditions: dose 1-10 µM; procedure, shortened: as §3
[10] = molecular target: Sodium/potassium-transporting ATPase (Sus scrofa); test: Inhibition of NA+/K+ ATPase (porcine cerebral cortex) activity incubated for 15 mins in presence of ATP by ADP-Glo assay
MDA-MB-231 [11] = test: Downregulation of NF kappaB p50 expression in human MDA-MB-231 cells at 1 to 10 uM incubated for 72 hrs by Western blot analysis; conditions: dose 1-10 µM
MDA-MB-231 [12] = test: Upregulation of p-Akt expression in human MDA-MB-231 cells at 0.48 uM incubated for 5 hrs by Western blot analysis; assay type: functional, cell-based; procedure, shortened: as §1
MDA-MB-231 [13] = test: Downregulation of NF-kappaB p50 expression in human MDA-MB-231 cells at 0.48 uM incubated for 5 hrs by Western blot analysis; assay type: functional, cell-based; procedure, shortened: as §1

Row | Compound | Activity (MDA-MB-231 [1]) | pIC50 (HT-29) | pIC50 (MDA-MB-231 [2]) | pIC50 (OVCAR-3) | pIC50 (OVCAR-5) | pIC50 (MDA-MB-435) | pIC50 [3] | Activity (MDA-MB-231 [4]) | Activity (MDA-MB-231 [5]) | Activity (MDA-MB-231 [6]) | Activity (MDA-MB-231 [7]) | Activity (MDA-MB-231 [8]) | Activity (MDA-MB-231 [9]) | pIC50 [10] | Activity (MDA-MB-231 [11]) | Activity (MDA-MB-231 [12]) | Activity (MDA-MB-231 [13])
1 | CO[C@H]1C[C@H](O[C@H]2CC[C@]3(C)C4[C@H](O)C(=O)[C@]5(C)[C@@H](C6=CC(=O)OC6)CC[C@]5(O)[C@@]45O[C@H]5C[C@@H]3C2)O[C@@H](C)[C@@H]1O (stereo not given in full) | Active | 6.66 | 6.30 | 6.85 | 6.36 | 6.70 | 5.96 | inactive | Active | Active | Active | inactive | inactive | 5.92 | Active |  | 
2 | C[C@H]1O[C@@H](O[C@H]2[C@@H](O)C[C@H](O[C@H]3[C@@H](O)C[C@H](O[C@H]4CC[C@@]5(C)[C@H](CC[C@@H]6[C@@H]5C[C@@H](O)[C@]5(C)[C@@H](C7=CC(=O)OC7)CC[C@]65O)C4)O[C@@H]3C)O[C@@H]2C)C[C@H](O)[C@@H]1O |  |  |  |  |  |  |  |  | Active | Active |  | inactive | inactive |  | Active | Active | inactive
3 | CC(=O)O[C@H]1C(=O)[C@@]2(C)[C@H]([C@H](OC(=O)c3ccccc3)[C@]3(O)C[C@H](OC(=O)[C@H](O)[C@@H](NC(=O)c4ccccc4)c4ccccc4)C(C)=C1C3(C)C)[C@]1(OC(C)=O)CO[C@@H]1C[C@@H]2O [PACLITAXEL] |  | 5.47 |  | 8.31 | 5.14 |  |  |  |  |  |  |  |  |  |  |  | 
